# Results reported in paper PMC5164959 (Biochemical pharmacology, 2016).
# Values joined by “and” are separate entries in the source; they are usually repeats but may differ in a detail not shown here. Equal entries are not always repeated.
# Tests used:
# PKC [1] = assay: PKC activation: phosphorylation of PKC substrates by western blot in HeLa cells; type: cell-based, human
# Method in brief: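 HeLa cells were grown in DMEM with 5% FBS and treated 30 min with 4 or 40 μM test compound or 100 nM PMA, with or without 1 h pretreatment with 500 nM bisindolylmaleimide II. In separate runs, a 5-HT2AR agonist (10 μM, 6 h) was given with or without 40 μM antagonist. Lysates (50 μg) were immunoblotted for phospho-(Ser) PKC substrates; four independent experiments were quantified.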
# 5-HT2B [2] = target: T1, 5-HT2B (Homo sapiens, UniProt P41595); assay: Radioligand competition binding assay
# 5-HT7 [3] = target: T2, 5-HT7 (Homo sapiens, UniProt P34969); assay: Radioligand competition binding assay
# Method in brief: (§1)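 Run by the NIMH PDSP as radioligand competition binding assays. The primary screen used 10 μM test compound and reported mean percent inhibition of radioligand binding (n=4); above 50% counted as significant. At those receptors, IC50 values came from non-linear regression of competition binding isotherms and were converted to Ki with the Cheng-Prusoff equation.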
# 5-HT2B [4] = target: T1, 5-HT2B; assay: Antagonist functional assay; type: cell-based; conditions: read-out: Percent Inhibition of Agonist Response 5-HT2B
# Method in brief: (§2)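 Run by the NIMH PDSP as cell-based antagonist-mode functional assays. Test compounds were applied at 10 μM. The read-out was percent inhibition of the response to an EC90 concentration of a reference agonist; that concentration was determined empirically for each receptor.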
# 5-HT5A = 5-HT5A (Homo sapiens, UniProt P47898); assay: Radioligand competition binding assay
# Method in brief: as §1
# 5-HT3 = 5-HT3 (Homo sapiens, UniProt P46098); assay: Radioligand competition binding assay; conditions: read-out: Percent Inhibition of Binding 5-HT3
# Method in brief: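 Run by the NIMH PDSP as a radioligand competition binding primary screen. Test compounds were applied at 10 μM, and the read-out was mean percent inhibition of radioligand binding (n=4).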
# 5-HT1D [5] = target: T3, 5-HT1D (Homo sapiens, UniProt P28221); assay: Radioligand competition binding assay
# Method in brief: as §1
# 5-HT6 = 5-HT6 (Homo sapiens, UniProt P50406); assay: Radioligand competition binding assay
# Method in brief: as §1
# 5-HT1B = 5-HT1B (Homo sapiens, UniProt P28222); assay: Radioligand competition binding assay; conditions: read-out: Percent Inhibition of Binding 5-HT1B
# Method in brief: as §1
# 5-HT7 [6] = target: T2, 5-HT7; assay: Antagonist functional assay; type: cell-based; conditions: read-out: Percent Inhibition of Agonist Response 5-HT7
# Method in brief: as §2
# 5-HT1D [7] = target: T3, 5-HT1D; assay: Antagonist functional assay; type: cell-based; conditions: read-out: Percent Inhibition of Agonist Response 5-HT1D
# Method in brief: as §2
# 5-HT2C [8] = target: T4, 5-HT2C (Homo sapiens, UniProt P28335); assay: Radioligand competition binding assay
# T4 sequence (P28335 33-458): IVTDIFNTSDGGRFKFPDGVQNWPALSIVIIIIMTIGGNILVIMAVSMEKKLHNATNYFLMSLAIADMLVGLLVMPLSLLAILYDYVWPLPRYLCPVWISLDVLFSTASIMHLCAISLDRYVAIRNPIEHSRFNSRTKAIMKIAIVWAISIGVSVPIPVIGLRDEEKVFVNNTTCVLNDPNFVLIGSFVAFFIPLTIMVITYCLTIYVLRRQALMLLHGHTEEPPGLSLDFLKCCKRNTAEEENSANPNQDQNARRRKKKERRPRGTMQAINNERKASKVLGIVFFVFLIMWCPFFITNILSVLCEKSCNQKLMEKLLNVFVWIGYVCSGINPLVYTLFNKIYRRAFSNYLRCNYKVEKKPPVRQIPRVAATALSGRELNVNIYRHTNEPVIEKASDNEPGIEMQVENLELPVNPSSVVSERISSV
# 5-HTRs = assay: Agonist functional assays at 5 serotonin receptors; type: cell-based; conditions: 5 receptors where low Ki values were observed; data not shown
# 5-HT2C [9] = target: T4, 5-HT2C; assay: Antagonist functional assay; type: cell-based; conditions: read-out: Percent Inhibition of Agonist Response 5-HT2C
# Method in brief: as §2
# 5-HT1A = target: T5, 5-HT1A (Homo sapiens, UniProt P08908); assay: Radioligand competition binding assay
# T5 sequence (P08908 1-422): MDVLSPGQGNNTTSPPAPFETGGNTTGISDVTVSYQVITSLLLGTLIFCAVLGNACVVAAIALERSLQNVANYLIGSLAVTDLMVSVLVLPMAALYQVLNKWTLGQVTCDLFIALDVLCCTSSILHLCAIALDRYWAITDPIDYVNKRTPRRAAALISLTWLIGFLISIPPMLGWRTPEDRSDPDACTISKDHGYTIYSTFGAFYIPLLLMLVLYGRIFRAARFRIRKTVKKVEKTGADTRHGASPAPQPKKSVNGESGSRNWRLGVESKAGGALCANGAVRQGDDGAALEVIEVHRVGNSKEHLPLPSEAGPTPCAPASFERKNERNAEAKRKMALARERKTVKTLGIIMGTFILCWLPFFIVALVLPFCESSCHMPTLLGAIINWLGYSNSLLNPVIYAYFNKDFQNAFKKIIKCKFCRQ
# 5-HT2A [10] = target: T6, 5-HT2A (Homo sapiens, UniProt P28223); assay: Radioligand competition binding assay
# 5-HT2A [11] = target: T6, 5-HT2A; assay: Antagonist functional assay; type: cell-based; conditions: read-out: Percent Inhibition of Agonist Response 5-HT2A
# Method in brief: as §2
# PKC [12] = assay: PKC activation: phosphorylation of PKC substrates by western blot in U251 cells; type: cell-based, human; conditions: treatment for 30 min
# Method in brief: (§3)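 Glioblastoma cells were treated 30 min with 4 or 40 μM test compound or 100 nM PMA, with or without 1 h pretreatment with 500 nM bisindolylmaleimide II. Cleared Triton lysates (50 μg) were run on 8.75% SDS-PAGE and probed with phospho-(Ser) PKC substrate antibody, detected by alkaline phosphatase chemiluminescence. Three independent experiments were quantified.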
# PKC [13] = assay: PKC activation: phosphorylation of PKC substrates by western blot in U87 cells; type: cell-based, human; conditions: treatment for 30 min
# Method in brief: as §3
# DGKα [14] = target: T7, DGKα (Rattus norvegicus, UniProt P51556); assay: Kinase assay with purified DGKα and PC:DAG:PS liposomes; type: biochemical; conditions: for Vmax (ATP): ATP-dependent activity, 5 mol% DAG; for Vmax (DAG): DAG-dependent activity, 1 mM ATP; for Decrease of Vmax of purified DGKα: 0.5 mol% drug
# Method in brief: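 Rat FLAG-DGKα was expressed in HeLa cells by adenovirus (72 h) and purified on FLAG M2 beads. Reactions contained buffer B (MOPS pH 7.5), 1 mM CaCl2, 1 mM DTT and 4.75 mM PC:PS:DAG liposomes (5 mol% DAG), with test compound built into the liposomes at 0.5 or 2.0 mol% or added from DMSO. Reactions with [γ32P]-ATP ran 15 min at 25°C. Km and Vmax came from Michaelis-Menten non-linear regression.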
# DGKι = DGKι (Homo sapiens, UniProt O75912); assay: Kinase assay with HEK 293T cell homogenate over-expressing DGKι; type: biochemical
# DGKθ = DGKθ (Homo sapiens, UniProt P52824); assay: Kinase assay with HEK 293T cell homogenate over-expressing DGKθ; type: biochemical; conditions: 20 μM inhibitor, dioleoyl DAG liposomes
# Method in brief: (§4)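 Reactions without CaCl2 contained 5 μg homogenate, 2 mM liposomes (10 mol% dioleoyl DAG, 40 mol% PS, 50 mol% PC), buffer B, 1 mM DTT and [γ32P]-ATP, 20 min at 30°C. Test compound was added from DMSO. Extracted 32P-lipid was counted, GFP-lysate normalized, and expressed as percent of DMSO control.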
# DGKα [15] = target: T7, DGKα; assay: Kinase assay with HEK 293T cell homogenate over-expressing DGKα; type: biochemical
# Method in brief: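 Each reaction held 5 μg homogenate protein, 2 mM extruded PC:PS:DAG liposomes (10 mol% dioleoyl, dioctanoyl or stearoyl-arachidonoyl DAG), buffer B, 1 mM DTT, 1 mM CaCl2 and 1 mM [γ32P]-ATP, run 20 min at 30°C. Test compounds came from DMSO stocks. 32P-PA was counted, normalized to GFP lysate and to DMSO control; IC50 from log[inhibitor] versus normalized response.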
# [16] = cited from earlier work
# DGKδ = DGKδ (Homo sapiens, UniProt Q16760); assay: Kinase assay with HEK 293T cell homogenate over-expressing DGKδ; type: biochemical; conditions: 20 μM inhibitor, dioleoyl DAG liposomes
# Method in brief: as §4
# DGKβ = DGKβ (Rattus norvegicus, UniProt P49621); assay: Kinase assay with HEK 293T cell homogenate over-expressing DGKβ; type: biochemical; conditions: 20 μM inhibitor, dioleoyl DAG liposomes
# Method in brief: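 Reactions contained 5 μg homogenate, 2 mM liposomes (10 mol% dioleoyl DAG, 40 mol% PS, 50 mol% PC), buffer B, 1 mM DTT, 1 mM CaCl2 and [γ32P]-ATP, 20 min at 30°C. Test compound was added from DMSO. Organic-phase 32P was counted and expressed as percent of DMSO control after subtracting the GFP-lysate background.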
# T7 sequence (P51556 whole entry): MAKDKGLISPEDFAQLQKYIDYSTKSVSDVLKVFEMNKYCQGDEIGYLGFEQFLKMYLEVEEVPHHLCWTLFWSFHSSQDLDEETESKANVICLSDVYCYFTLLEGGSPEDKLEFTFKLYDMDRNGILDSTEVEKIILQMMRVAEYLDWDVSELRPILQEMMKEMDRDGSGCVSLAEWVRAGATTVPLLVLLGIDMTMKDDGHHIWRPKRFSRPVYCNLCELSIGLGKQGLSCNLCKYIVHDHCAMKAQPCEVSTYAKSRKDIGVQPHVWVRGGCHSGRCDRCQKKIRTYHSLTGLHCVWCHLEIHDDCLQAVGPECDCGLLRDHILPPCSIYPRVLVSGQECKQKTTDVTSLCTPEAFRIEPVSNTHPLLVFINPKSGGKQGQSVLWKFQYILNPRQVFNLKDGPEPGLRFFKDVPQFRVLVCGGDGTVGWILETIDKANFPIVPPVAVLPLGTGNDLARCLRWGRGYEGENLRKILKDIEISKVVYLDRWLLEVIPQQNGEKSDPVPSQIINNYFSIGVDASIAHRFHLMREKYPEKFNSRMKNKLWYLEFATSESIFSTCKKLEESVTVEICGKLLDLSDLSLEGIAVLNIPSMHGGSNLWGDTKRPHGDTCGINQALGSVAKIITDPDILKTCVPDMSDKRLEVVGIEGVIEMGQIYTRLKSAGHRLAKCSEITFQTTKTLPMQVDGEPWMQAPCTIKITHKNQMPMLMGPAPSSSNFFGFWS
# T1 sequence (P41595 whole entry, species assumed): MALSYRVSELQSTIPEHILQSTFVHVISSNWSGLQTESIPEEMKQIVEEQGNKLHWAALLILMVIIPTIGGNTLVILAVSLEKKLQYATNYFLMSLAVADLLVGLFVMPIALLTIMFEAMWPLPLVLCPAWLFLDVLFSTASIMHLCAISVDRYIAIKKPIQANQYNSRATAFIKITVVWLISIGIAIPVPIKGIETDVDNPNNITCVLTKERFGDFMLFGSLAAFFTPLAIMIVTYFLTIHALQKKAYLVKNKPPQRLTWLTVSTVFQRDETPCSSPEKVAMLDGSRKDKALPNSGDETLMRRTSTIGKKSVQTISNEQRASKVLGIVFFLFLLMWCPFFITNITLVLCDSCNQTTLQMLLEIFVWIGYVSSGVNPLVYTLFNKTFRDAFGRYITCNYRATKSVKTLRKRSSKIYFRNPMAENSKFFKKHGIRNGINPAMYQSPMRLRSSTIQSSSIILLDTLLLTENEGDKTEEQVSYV
# T2 sequence (P34969 whole entry, species assumed): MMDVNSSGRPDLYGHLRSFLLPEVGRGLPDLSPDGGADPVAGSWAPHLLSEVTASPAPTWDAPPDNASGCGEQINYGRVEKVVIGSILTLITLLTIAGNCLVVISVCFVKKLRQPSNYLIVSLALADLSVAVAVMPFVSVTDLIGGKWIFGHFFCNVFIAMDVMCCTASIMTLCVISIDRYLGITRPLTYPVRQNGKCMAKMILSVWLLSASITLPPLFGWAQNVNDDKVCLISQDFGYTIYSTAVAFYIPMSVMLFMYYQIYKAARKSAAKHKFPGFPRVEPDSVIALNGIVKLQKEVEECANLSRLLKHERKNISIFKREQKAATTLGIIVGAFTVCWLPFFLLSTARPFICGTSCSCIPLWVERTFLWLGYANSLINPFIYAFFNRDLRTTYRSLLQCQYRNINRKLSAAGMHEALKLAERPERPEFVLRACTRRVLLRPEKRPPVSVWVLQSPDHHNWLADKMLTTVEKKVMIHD
# T3 sequence (P28221 whole entry, species assumed): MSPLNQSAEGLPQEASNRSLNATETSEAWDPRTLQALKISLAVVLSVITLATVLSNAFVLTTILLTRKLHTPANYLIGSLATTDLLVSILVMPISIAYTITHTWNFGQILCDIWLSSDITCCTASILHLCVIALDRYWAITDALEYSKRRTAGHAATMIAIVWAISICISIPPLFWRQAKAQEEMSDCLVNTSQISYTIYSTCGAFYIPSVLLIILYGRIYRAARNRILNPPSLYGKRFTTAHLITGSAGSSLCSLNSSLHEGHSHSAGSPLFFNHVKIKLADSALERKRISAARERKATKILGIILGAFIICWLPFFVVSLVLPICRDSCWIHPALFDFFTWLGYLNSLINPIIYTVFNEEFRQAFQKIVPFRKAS
# DGKι, sequence (O75912 1-1065 isoform O75912-1): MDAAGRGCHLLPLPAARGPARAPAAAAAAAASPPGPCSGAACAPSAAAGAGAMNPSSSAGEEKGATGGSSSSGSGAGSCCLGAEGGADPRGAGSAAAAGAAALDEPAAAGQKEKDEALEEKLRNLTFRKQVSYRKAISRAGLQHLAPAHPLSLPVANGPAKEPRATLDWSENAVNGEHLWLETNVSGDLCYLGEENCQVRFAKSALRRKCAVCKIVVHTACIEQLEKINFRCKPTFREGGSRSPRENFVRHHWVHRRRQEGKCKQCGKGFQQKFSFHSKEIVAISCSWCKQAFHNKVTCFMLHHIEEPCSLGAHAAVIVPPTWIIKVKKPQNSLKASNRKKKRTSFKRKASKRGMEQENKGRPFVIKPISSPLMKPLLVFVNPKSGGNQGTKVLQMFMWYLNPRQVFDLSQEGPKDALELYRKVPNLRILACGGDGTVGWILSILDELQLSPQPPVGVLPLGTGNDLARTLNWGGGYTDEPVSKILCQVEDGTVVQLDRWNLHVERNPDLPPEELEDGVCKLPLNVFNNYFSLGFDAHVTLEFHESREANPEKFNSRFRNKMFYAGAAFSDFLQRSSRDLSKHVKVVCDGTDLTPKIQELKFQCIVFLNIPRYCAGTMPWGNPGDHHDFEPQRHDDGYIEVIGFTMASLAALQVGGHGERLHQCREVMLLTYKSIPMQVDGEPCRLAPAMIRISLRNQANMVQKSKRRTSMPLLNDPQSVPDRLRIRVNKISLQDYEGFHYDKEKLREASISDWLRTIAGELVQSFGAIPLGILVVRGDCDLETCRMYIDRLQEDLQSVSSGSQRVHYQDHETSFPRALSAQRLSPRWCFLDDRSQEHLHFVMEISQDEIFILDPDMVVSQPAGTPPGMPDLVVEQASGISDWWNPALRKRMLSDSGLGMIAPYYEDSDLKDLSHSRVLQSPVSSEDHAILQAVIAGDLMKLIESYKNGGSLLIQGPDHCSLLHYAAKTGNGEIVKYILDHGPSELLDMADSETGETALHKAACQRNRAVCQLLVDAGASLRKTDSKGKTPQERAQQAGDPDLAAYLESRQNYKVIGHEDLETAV
# T6 sequence (P28223 whole entry, species assumed): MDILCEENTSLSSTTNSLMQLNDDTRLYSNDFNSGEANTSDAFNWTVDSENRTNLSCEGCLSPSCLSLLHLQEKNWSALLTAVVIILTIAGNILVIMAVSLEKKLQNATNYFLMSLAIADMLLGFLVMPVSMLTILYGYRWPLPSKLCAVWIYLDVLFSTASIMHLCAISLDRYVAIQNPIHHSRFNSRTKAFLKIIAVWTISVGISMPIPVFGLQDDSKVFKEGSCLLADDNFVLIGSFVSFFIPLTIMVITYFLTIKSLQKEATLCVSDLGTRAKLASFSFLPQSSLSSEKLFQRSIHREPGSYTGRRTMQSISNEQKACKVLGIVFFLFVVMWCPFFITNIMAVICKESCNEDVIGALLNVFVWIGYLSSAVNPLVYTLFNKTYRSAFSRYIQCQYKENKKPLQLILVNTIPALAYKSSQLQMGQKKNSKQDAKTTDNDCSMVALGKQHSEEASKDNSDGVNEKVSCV
# 5-HT5A, sequence (P47898 whole entry, species assumed): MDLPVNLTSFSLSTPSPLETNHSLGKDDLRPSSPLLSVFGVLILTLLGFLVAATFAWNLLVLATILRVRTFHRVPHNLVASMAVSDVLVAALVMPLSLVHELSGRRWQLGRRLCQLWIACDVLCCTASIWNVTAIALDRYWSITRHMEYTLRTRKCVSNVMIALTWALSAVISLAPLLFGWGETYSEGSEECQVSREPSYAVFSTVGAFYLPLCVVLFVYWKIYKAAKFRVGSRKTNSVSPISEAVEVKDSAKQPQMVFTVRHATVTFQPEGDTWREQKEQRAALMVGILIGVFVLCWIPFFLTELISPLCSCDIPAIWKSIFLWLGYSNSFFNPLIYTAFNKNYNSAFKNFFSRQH
# 5-HT6, sequence (P50406 whole entry, species assumed): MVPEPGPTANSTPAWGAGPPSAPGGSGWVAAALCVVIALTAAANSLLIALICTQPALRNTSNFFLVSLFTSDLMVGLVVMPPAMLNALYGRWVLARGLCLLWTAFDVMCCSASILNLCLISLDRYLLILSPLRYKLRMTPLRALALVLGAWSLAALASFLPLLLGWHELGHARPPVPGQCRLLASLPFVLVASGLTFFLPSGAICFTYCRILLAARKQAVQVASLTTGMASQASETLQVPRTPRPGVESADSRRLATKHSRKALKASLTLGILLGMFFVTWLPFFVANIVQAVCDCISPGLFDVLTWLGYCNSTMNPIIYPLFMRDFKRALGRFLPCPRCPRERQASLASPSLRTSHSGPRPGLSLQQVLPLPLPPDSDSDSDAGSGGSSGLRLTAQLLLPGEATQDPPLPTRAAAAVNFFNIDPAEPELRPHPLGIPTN
# 5-HT3, sequence (P46098 24-478, species assumed): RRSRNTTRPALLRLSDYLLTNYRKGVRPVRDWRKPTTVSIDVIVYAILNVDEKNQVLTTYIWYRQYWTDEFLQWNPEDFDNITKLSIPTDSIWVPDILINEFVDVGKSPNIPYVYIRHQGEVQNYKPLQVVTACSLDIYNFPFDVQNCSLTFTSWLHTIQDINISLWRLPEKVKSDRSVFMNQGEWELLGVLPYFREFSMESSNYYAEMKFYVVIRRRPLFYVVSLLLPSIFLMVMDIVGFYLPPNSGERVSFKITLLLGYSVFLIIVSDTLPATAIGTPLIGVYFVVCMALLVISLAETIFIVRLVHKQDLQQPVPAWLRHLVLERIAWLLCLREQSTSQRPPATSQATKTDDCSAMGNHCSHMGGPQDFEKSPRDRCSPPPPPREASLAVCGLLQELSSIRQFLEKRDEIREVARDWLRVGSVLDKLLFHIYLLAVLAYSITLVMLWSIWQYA
compound,measurement,setting,value
"CCCCCCCCCCCCCC(=O)O[C@@H]1[C@@H](C)[C@@]2(O)[C@@H](C=C(CO)C[C@]3(O)C(=O)C(C)=C[C@@H]23)[C@@H]2C(C)(C)[C@]12OC(C)=O [PMA, Phorbol 12-myristate 13-acetate]",Increase in phosphorylation of PKC downstream targets,"PKC [1]; 100 nM PMA, 30 min",greater than 3 fold
"O=c1c2ccccc2[nH]c(=S)n1CCN1CCC(=C(c2ccc(F)cc2)c2ccc(F)cc2)CC1 [R59949, 3-[2-(4-[bis-(4-fluorophenyl)methylene]-1-piperidinyl)ethyl]-2,3-dihydro-2-thioxo-4(1H)quinazolinone]",Ki,5-HT2B [2],80 nM
same,inhibition at 10 µM,5-HT2B [2]; read-out: Percent Inhibition of Binding 5-HT2B,96.9%
same,Ki,5-HT7 [3],681 nM
same,inhibition at 10 µM,5-HT7 [3]; read-out: Percent Inhibition of Binding 5-HT7,82.8%
same,inhibition at 10 µM,5-HT2B [4],99.4%
same,Ki,5-HT5A,3.25 µM
same,inhibition at 10 µM,5-HT5A; read-out: Percent Inhibition of Binding 5-HT5A,71.6%
same,inhibition at 10 µM,5-HT3,0.7%
same,Ki,5-HT1D [5],64.5 nM
same,inhibition at 10 µM,5-HT1D [5]; read-out: Percent Inhibition of Binding 5-HT1D,76.7%
same,Ki,5-HT6,3.07 µM
same,inhibition at 10 µM,5-HT6; read-out: Percent Inhibition of Binding 5-HT6,71.8%
same,inhibition at 10 µM,5-HT1B,20.3%
same,inhibition at 10 µM,5-HT7 [6],32.9%
same,inhibition at 10 µM,5-HT1D [7],136%
same,Ki,5-HT2C [8],46 nM
same,inhibition at 10 µM,5-HT2C [8]; read-out: Percent Inhibition of Binding 5-HT2C,72.2%
same,Agonist activity at 5-HTRs,5-HTRs,very low to no activity
same,inhibition at 10 µM,5-HT2C [9],28.1%
same,Ki,5-HT1A,2000 nM
same,inhibition at 10 µM,5-HT1A; read-out: Percent Inhibition of Binding 5-HT1A,61.1%
same,Ki,5-HT2A [10],9.2 nM
same,inhibition at 10 µM,5-HT2A [10]; read-out: Percent Inhibition of Binding 5-HT2A,94.2%
same,inhibition at 10 µM,5-HT2A [11],101%
COc1cc(Br)c(OC)c2c1[C@H](CN)C2 [TCB-2],PKC activity,PKC [1]; 10 μM TCB-2 for 6 h,significant elevation of PKC activity
"CN1CCCC1CCn1cc(C2=C(c3c[nH]c4ccccc34)C(=O)NC2=O)c2ccccc21 (centres unmarked) [bis, bisindolylmaleimide II]",Change in basal PKC activity,PKC [1]; 500 nM bis alone for 1 h,did not see any changes in basal PKC activity
O=C(c1ccc(F)cc1)C1CCN(CCn2c(=O)[nH]c3ccccc3c2=O)CC1 [ketanserin],Effect on TCB-2-induced PKC activation,PKC [1]; 40 μM ketanserin co-treatment with 10 μM TCB-2 for 6 h,inhibited the ability of TCB-2 to activate PKC
same,Activation of PKC,"PKC [1]; 40 μM ketanserin, 30 min",no activation of PKC was observed
same,Activation of PKC,PKC [12],does not activate PKC
same,Activation of PKC,PKC [13],does not activate PKC
same,IC50,DGKα [14],264 µM
Cc1nc2sccn2c(=O)c1CCN1CCC(=C(c2ccc(F)cc2)c2ccc(F)cc2)CC1 [ritanserin],"Activity of DGKι, percent of control","DGKι; 20 μM inhibitor, dioleoyl DAG liposomes, cell homogenate",not detectably inhibited
same,IC50,"DGKι; IC50 for DGKι, cell homogenate, 1 mM ATP, 10 mol% DAG",55 to 65 µM and ~60 µM
same,IC50 for DGKι relative to IC50 for DGKα,DGKι; fold higher than IC50 for DGKα,2–3 fold
same,"Activity of DGKθ, percent of control",DGKθ,not detectably inhibited
same,IC50,DGKα [15],~15 µM
same,"Activity of DGKα, percent of control","DGKα [15]; 20 μM inhibitor, liposomes with dioleoyl DAG, cell homogenate",decreased by about half
same,Potency against DGKα with other DAG species,"DGKα [15]; 20 μM, liposomes containing dioctanoyl or stearoyl arachidonoyl DAG",similarly potent
same,Adverse side effects,[16],few adverse side effects
same,Oral bioavailability,[16],orally bioavailable
same,half-life,[16]; in humans,approximately 40 hours
same,"Activity of DGKδ, percent of control",DGKδ,not detectably inhibited
same,"Activity of DGKβ, percent of control",DGKβ,not detectably inhibited
same,Increase in phosphorylation of PKC downstream targets,"PKC [1]; 40 μM, 30 min",about 2.5 fold
same,Activation of PKC,PKC [12],not in U251 cells
same,Activation of PKC,PKC [13],activate PKC
same,Vmax (ATP),DGKα [14]; 0.5 mol% drug in liposomes,20 ± 1 nmol/min/mg
same,Vmax (DAG),DGKα [14]; 0.5 mol% drug in liposomes,17 ± 2 nmol/min/mg
same,Decrease of Vmax of purified DGKα,DGKα [14]; in the context of ATP,greater than 50%
same,Decrease of Vmax of purified DGKα,DGKα [14]; in the context of DAG,greater than 50%
same,Vmax (ATP),DGKα [14]; 2.0 mol% drug in liposomes,12 ± 0.01 ^† nmol/min/mg
same,Vmax (DAG),DGKα [14]; 2.0 mol% drug in liposomes,11 ± 2 nmol/min/mg
